# What was measured:
# SK-N-SH = experiment: Antitumour activity against human SK-N-SH cells assessed as cell growth inhibition measured after 72 hrs by SRB assay; assay type: functional, cell-based
# Method in brief: (§1)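 Exponentially growing cells trypsinized, seeded at 5 × 10^4 cells/mL in 96-well plates, cultured overnight, then exposed to compounds for 72 h. Cells fixed with 10% TCA 1 h, stained with SRB 15 min, dye dissolved in Tris-HCl, absorbance read; 50% growth-inhibitory concentration calculated.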
# B16 = experiment: Antitumour activity against mouse B16 cells assessed as cell growth inhibition measured after 72 hrs by SRB assay; assay type: functional, cell-based; conditions: B16, 72 h; method in brief: as §1
# ECa-109 cell line = experiment: Antitumour activity against human EC109 cells assessed as cell growth inhibition measured after 72 hrs by SRB assay; assay type: functional, cell-based; conditions: ECa-109, 72 h; method in brief: as §1
# MGC-803 = experiment: Antitumour activity against human MGC803 cells assessed as cell growth inhibition measured after 72 hrs by SRB assay; assay type: functional, cell-based; conditions: MGC-803, 72 h; method in brief: as §1
# A549 = experiment: Antitumour activity against human A549 cells assessed as cell growth inhibition measured after 72 hrs by SRB assay; assay type: functional, cell-based; conditions: A549, 72 h; method in brief: as §1
# SMMC-7721 = experiment: Antitumour activity against human SMMC7721 cells assessed as cell growth inhibition measured after 72 hrs by SRB assay; assay type: functional, cell-based; conditions: SMMC-7721, 72 h; method in brief: as §1
# HEK293 = experiment: Cytotoxicity against human HEK293 cells measured after 48 to 72 hrs by MTT assay; assay type: cell-based
# Method in brief: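 Cells seeded at 3 × 10^3 per well in 96-well plates, incubated overnight, then given fresh medium with a range of drug concentrations for 48 h or 72 h. MTT added (final 500 µg/mL) for 4 h, formazan dissolved in DMSO, absorbance at 570 nm; IC50 derived. Mean ± SD of 3 independent tests.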
# [1] = Solubility of the compound in water; assay type: physicochemical; conditions: buffer
smiles,measurement,setting,value
COc1cc2c(cc1O)CC[C@@H]1[C@@H]2CC[C@]2(C)C(=O)/C(=C/c3ccccc3)C[C@@H]12,IC50,SK-N-SH,22.4 µM
same,IC50,B16,17.8 µM
same,IC50,ECa-109 cell line,22.8 µM
same,IC50,MGC-803,17.7 µM
same,IC50,A549,19.4 µM
same,IC50,SMMC-7721,17.2 µM
COc1cc2c(cc1O)CC[C@@H]1[C@@H]2CC[C@]2(C)C(=O)/C(=C/c3ccc(C)cc3)C[C@@H]12,IC50,SK-N-SH,20.1 µM
same,IC50,B16,6 µM
same,IC50,ECa-109 cell line,22.5 µM
same,IC50,MGC-803,20.5 µM
same,IC50,A549,53 µM
same,IC50,SMMC-7721,20.8 µM
COc1ccccc1/C=C/C(=O)c1cc2c(cc1O)CC[C@@H]1[C@@H]2CC[C@]2(C)[C@@H](O)CC[C@@H]12,IC50,SK-N-SH,22.2 µM
same,IC50,B16,16.5 µM
same,IC50,ECa-109 cell line,26.5 µM
same,IC50,MGC-803,9.8 µM
same,IC50,A549,5.9 µM
same,IC50,SMMC-7721,0.6 µM
COc1cc2c(cc1O)CC[C@@H]1[C@@H]2CC[C@]2(C)C(=O)/C(=C/c3cc(OC)c(OC)c(OC)c3)C[C@@H]12,IC50,SK-N-SH,14.3 µM
same,IC50,B16,18.8 µM
same,IC50,ECa-109 cell line,13.9 µM
same,IC50,MGC-803,18.7 µM
same,IC50,A549,14.5 µM
same,IC50,SMMC-7721,2.8 µM
C[C@]12CC[C@@H]3c4cc(C(=O)/C=C/c5ccc(Cl)cc5)c(O)cc4CC[C@H]3[C@@H]1CC[C@@H]2O,IC50,SK-N-SH,15 µM
same,IC50,B16,15.3 µM
same,IC50,ECa-109 cell line,14 µM
same,IC50,MGC-803,15.7 µM
same,IC50,A549,12.1 µM
same,IC50,SMMC-7721,44.9 µM
COc1cc2c(cc1O)CC[C@@H]1[C@@H]2CC[C@]2(C)C(=O)/C(=C/c3ccc(S(C)(=O)=O)cc3)C[C@@H]12,IC50,SK-N-SH,20.5 µM
same,IC50,B16,7.7 µM
same,IC50,ECa-109 cell line,18.2 µM
same,IC50,MGC-803,10.5 µM
same,IC50,A549,5.9 µM
same,IC50,SMMC-7721,37.3 µM
same,IC50,HEK293,> 100 µM
COc1ccc(/C=C/C(=O)c2cc3c(cc2O)CC[C@@H]2[C@@H]3CC[C@]3(C)[C@@H](O)CC[C@@H]23)cc1,IC50,SK-N-SH,18.9 µM
same,IC50,B16,17.4 µM
same,IC50,ECa-109 cell line,18.2 µM
same,IC50,MGC-803,12.2 µM
same,IC50,A549,8.6 µM
same,IC50,SMMC-7721,16.1 µM
C[C@]12CC[C@@H]3c4cc(C(=O)/C=C/c5ccccc5Cl)c(O)cc4CC[C@H]3[C@@H]1CC[C@@H]2O,IC50,SK-N-SH,16.4 µM
same,IC50,B16,15.9 µM
same,IC50,ECa-109 cell line,13.2 µM
same,IC50,MGC-803,8.3 µM
same,IC50,A549,15.5 µM
same,IC50,SMMC-7721,11.3 µM
COc1cc2c(cc1O)CC[C@@H]1[C@@H]2CC[C@]2(C)C(=O)/C(=C/c3cccc([N+](=O)[O-])c3)C[C@@H]12,IC50,SK-N-SH,24.5 µM
same,IC50,B16,6.7 µM
same,IC50,ECa-109 cell line,23.3 µM
same,IC50,MGC-803,12.7 µM
same,IC50,A549,21.2 µM
same,IC50,SMMC-7721,8.1 µM
same,solubility,[1],Soluble
COc1cc2c(cc1O)CC[C@@H]1[C@@H]2CC[C@]2(C)C(=O)/C(=C/c3cccc(OC)c3OC)C[C@@H]12,IC50,SK-N-SH,18.2 µM
same,IC50,B16,12.7 µM
same,IC50,ECa-109 cell line,10.5 µM
same,IC50,MGC-803,18.3 µM
same,IC50,A549,20.4 µM
same,IC50,SMMC-7721,8.6 µM
same,IC50,HEK293,51 µM
same,solubility,[1],Soluble
COc1cc2c(cc1O)CC[C@@H]1[C@@H]2CC[C@]2(C)C(=O)/C(=C/c3cc(F)cc(F)c3)C[C@@H]12,IC50,SK-N-SH,8 µM
same,IC50,B16,14.2 µM
same,IC50,ECa-109 cell line,16.2 µM
same,IC50,MGC-803,10.7 µM
same,IC50,A549,15 µM
same,IC50,SMMC-7721,5.1 µM
C[C@]12CC[C@@H]3c4cc(C(=O)/C=C/c5cccc(Cl)c5)c(O)cc4CC[C@H]3[C@@H]1CC[C@@H]2O,IC50,SK-N-SH,10.3 µM
same,IC50,B16,12.4 µM
same,IC50,ECa-109 cell line,8.5 µM
same,IC50,MGC-803,8 µM
same,IC50,A549,10.9 µM
same,IC50,SMMC-7721,6.3 µM
C[C@]12CC[C@@H]3c4cc(C(=O)/C=C/c5ccc(Cl)cc5Cl)c(O)cc4CC[C@H]3[C@@H]1CC[C@@H]2O,IC50,SK-N-SH,22.7 µM
same,IC50,B16,13.1 µM
same,IC50,ECa-109 cell line,19.4 µM
same,IC50,MGC-803,12.5 µM
same,IC50,A549,13.7 µM
same,IC50,SMMC-7721,14.5 µM
COc1cc2c(cc1O)CC[C@@H]1[C@@H]2CC[C@]2(C)C(=O)/C(=C/c3ccc(Cl)cc3Cl)C[C@@H]12,IC50,SK-N-SH,17.8 µM
same,IC50,B16,16.5 µM
same,IC50,ECa-109 cell line,15.3 µM
same,IC50,MGC-803,15.8 µM
same,IC50,A549,15.5 µM
same,IC50,SMMC-7721,1.7 µM
